The record followed here is ChEMBL document CHEMBL2384910, “Lead optimization of 5-amino-6-(2,2-dimethyl-5-oxo-4-phenylpiperazin-1-yl)-4-hydroxyhexanamides to reduce a cardiac safety issue: discovery of DS-8108b, an orally active renin inhibitor” (Bioorg Med Chem, 2013).

Changes are numbered by the printed parent chain.

Broadly, the IC50 is the concentration at which inhibition is half-maximal.

The target in series [1] is T1, Renin (Macaca fascicularis, UniProt Q6DLS0).
T1 sequence (Q6DLS0 whole entry): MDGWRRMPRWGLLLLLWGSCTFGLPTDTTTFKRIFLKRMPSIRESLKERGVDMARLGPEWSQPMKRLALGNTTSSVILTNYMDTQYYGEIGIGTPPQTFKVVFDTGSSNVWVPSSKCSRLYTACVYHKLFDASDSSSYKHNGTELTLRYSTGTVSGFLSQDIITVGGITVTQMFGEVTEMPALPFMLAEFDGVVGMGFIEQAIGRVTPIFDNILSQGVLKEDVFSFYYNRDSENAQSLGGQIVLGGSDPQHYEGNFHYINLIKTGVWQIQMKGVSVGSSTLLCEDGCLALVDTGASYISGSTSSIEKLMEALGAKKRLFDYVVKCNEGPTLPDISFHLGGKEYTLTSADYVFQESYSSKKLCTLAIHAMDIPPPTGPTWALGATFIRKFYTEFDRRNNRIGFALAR
The series can be described thus: Inhibition of renin in cynomolgus monkey plasma after 1 hr by RIA. In short, it runs like this:
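Pooled mixed-gender EDTA cynomolgus monkey plasma with pH adjusting solution and Inhibitor A, compound in 1% DMSO final, incubated 1 h at 37 °C. Angiotensin I by competitive RIA; uninhibited and 4 °C controls define % inhibition; IC50 from four-parameter fit; ratio is compound IC50 over aliskiren IC50 in same plasma batch; ≥2 replicates.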

For series [2], the target named is T2, Renin (Macaca fascicularis) (UniProt Q6DLS0).
T2 sequence (whole entry): T1 sequence (Q6DLS0 whole entry)
In words: Ratio of compound IC50 to aliskiren IC50 for renin in cynomolgus monkey plasma.

The next series has as its system Rattus norvegicus. In words: Cardiotoxicity in Sprague-Dawley rat electrophysiology model assessed as QRS complex abnormalities at 10 mg/kg, iv by ECG analysis. The class given is toxicity, organism-based. Also on record: dose 10 mg/kg, route intravenous. The conditions noted are these: in vivo. In short, it runs like this:
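Male Sprague-Dawley rats anesthetized with inactin 100 mg/kg ip; surface lead II ECG recorded continuously. Compounds given as iv bolus via right jugular vein catheter after stabilization; QRS complex abnormality scored as no, moderate or severe change; n = 2 at 10 mg/kg.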

The target in series [3] is T3, Renin (Homo sapiens, UniProt P00797).
T3 sequence (P00797 whole entry): T1 sequence (Q6DLS0 whole entry) with A68T, L214I, A235S
The series can be described thus: Inhibition of human recombinant renin using Arg-Glu(EDANS)-Ile-His-Pro-Phe-His-Leu-Val-Ile-His-Thr-Lys (DABCYL)-Arg as substrate incubated for 10 mins prior to substrate addition measured after 90 mins by fluorescence assay. In short, it runs like this: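 Trypsin-activated recombinant human renin in 50 mM Tris-HCl pH 7.9, 100 mM NaCl, preincubated with compound 10 min at room temperature; FRET substrate Arg-Glu(EDANS)…Lys(DABCYL)-Arg added, 90 min at 37 °C.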

In the case of `CC[C@H](C[C@H](O)[C@@H](N)CN1CC(=O)N(c2ccccc2Cl)CC1(C)C)C(=O)Nc1ncccc1C.O=C(O)/C=C/C(=O)O`, the IC50 against Renin [1] was 15 nM; on Renin [3] it was 3.8 nM. The Ratio IC50 in series [2] amounted to 2.9. In addition, in the series on Rattus norvegicus, the Activity result is reported as “Toxic”.
For `CC[C@H](C[C@H](O)[C@@H](N)CN1CC(=O)N(c2ccccc2Cl)CC1(C)C)C(=O)Nc1cc(OC)ccn1`, the IC50 stood at 33 nM against Renin [1] and 6.7 nM at Renin [3]. Further, in series [2], the Ratio IC50 is 13.
`CC(C)NC(=O)[C@@H](C[C@H](O)[C@@H](N)CN1CC(=O)N(c2ccccc2Cl)CC1(C)C)C(C)C.O=C(O)/C=C/C(=O)O`: the IC50 came to 33 nM against Renin [1] and 2.9 nM on Renin [3]. The Ratio IC50 in series [2] worked out at 2.7. The Activity entry in the series on Rattus norvegicus is on record as “Toxic”.
The corresponding values for `CC[C@H](C[C@H](O)[C@@H](N)CN1CC(=O)N(c2ccccc2Cl)CC1(C)C)C(=O)N[C@H]1C2CC3CC1C[C@@](O)(C3)C2.O=C(O)/C=C/C(=O)O` are 1.8 nM, 1.1 nM, 0.7 and “Toxic”.
As to `CC(C)[C@H](C[C@H](O)[C@@H](N)CN1CC(=O)N(c2ccccc2Cl)CC1(C)C)C(=O)Nc1cccnc1`, the IC50 was 19 nM against Renin [1] and 2.1 nM at Renin [3]. Further, in series [2], the Ratio IC50 came to 1.9.
With `CC(C)[C@H](C[C@H](O)[C@@H](N)CN1CC(=O)N(c2ccccc2Cl)CC1(C)C)C(=O)NC12CC3CC(CC(O)(C3)C1)C2.O=C(O)/C=C/C(=O)O`, the IC50 on Renin [1] worked out at 6.5 nM; at Renin [3] it was 2 nM. The Ratio IC50 in series [2] was 0.7. In the series with Rattus norvegicus, the Activity result was “Toxic”.
Turning to `CC[C@H](C[C@H](O)[C@@H](N)CN1CC(=O)N(c2ccccc2Cl)CC1(C)C)C(=O)Nc1ccc(C)cc1.O=C(O)/C=C/C(=O)O`, the IC50 worked out at 28 nM on Renin [1] and 3.2 nM on Renin [3]. For the same compound, the Ratio IC50 in series [2] was 4.5. Further, the Activity entry in the series on Rattus norvegicus is on record as “Toxic”.
The corresponding values for `CC(C)[C@H](C[C@H](O)[C@@H](N)CN1CC(=O)N(c2ccccc2Cl)CC1(C)C)C(=O)Nc1ccc(F)c(F)c1.O=C(O)/C=C/C(=O)O` are 21 nM, 1.9 nM, 4.5 and “Toxic”.
As to `CC[C@H](C[C@H](O)[C@@H](N)CN1CC(=O)N(c2ccccc2Cl)CC1(C)C)C(=O)NCC(CC)(CC)CO.O=C(O)/C=C/C(=O)O`, the figures for the 50% inhibitory concentration (IC50) on Renin [1] and at Renin [3] were 3 nM and 1 nM, respectively. The Ratio IC50 in series [2] stood at 0.8. In addition, the Activity entry in the series on Rattus norvegicus is on record as “Toxic”.
The matching figures for `CC(C)[C@H](C[C@H](O)[C@@H](N)CN1CC(=O)N(c2ccccc2Cl)CC1(C)C)C(=O)NCC(C)(C)CO.O=C(O)/C=C/C(=O)O`: 9.6 nM, 1.7 nM, 0.8 and “Toxic”.
As to `CC(C)[C@H](C[C@H](O)[C@@H](N)CN1CC(=O)N(c2ccccc2Cl)CC1(C)C)C(=O)NC1CCOCC1.O=C(O)/C=C/C(=O)O`, the IC50 against Renin [1] stood at 9.8 nM; on Renin [3] it was 2 nM. Also, in series [2], the Ratio IC50 came out at 1.4. Further, the Activity entry in the series with Rattus norvegicus was “Toxic”.
The matching figures for `CC(C)[C@H](C[C@H](O)[C@@H](N)CN1CC(=O)N(c2cc(F)ccc2Cl)CC1(C)C)C(=O)N[C@H]1C2CC3CC1C[C@](O)(C3)C2.O=C(O)/C=C/C(=O)O`: 7.8 nM, 1.9 nM, 0.7 and “Non-toxic”.
The corresponding values for `CC[C@H](C[C@H](O)[C@@H](N)CN1CC(=O)N(c2ccccc2Cl)CC1(C)C)C(=O)NCC1(CO)CCCCC1.O=C(O)/C=C/C(=O)O` are 3.4 nM, 1.1 nM, 0.6 and “Toxic”.
The corresponding values for `CC[C@H](C[C@H](O)[C@@H](N)CN1CC(=O)N(c2ccccc2Cl)CC1(C)C)C(=O)NCC1(CO)CCCC1.O=C(O)/C=C/C(=O)O` are 3 nM, 1.1 nM, 0.7 and “Toxic”.
`CCCCNC(=O)[C@@H](C[C@H](O)[C@@H](N)CN1CC(=O)N(c2cc(F)ccc2Cl)CC1(C)C)C(C)C`: the Ratio IC50 in series [2] worked out at 1.2.
In the case of `CC(C)[C@H](C[C@H](O)[C@@H](N)CN1CC(=O)N(c2ccccc2Cl)CC1(C)C)C(=O)Nc1ncc(F)cc1F.O=C(O)/C=C/C(=O)O`, the IC50 worked out at 3.3 nM against Renin [1] and 1.7 nM on Renin [3]. Moreover, in series [2], the Ratio IC50 is 0.7. Besides, the Activity entry with Rattus norvegicus is “Toxic”.
The corresponding values for `CC(C)[C@H](C[C@H](O)[C@@H](N)CN1CC(=O)N(c2ccccc2Cl)CC1(C)C)C(=O)N[C@H]1C2CC3CC1C[C@](O)(C3)C2.O=C(O)/C=C/C(=O)O` are 2.2 nM, 1.3 nM, 0.9 and “Non-toxic”.
For the compound `CC(C)[C@H](C[C@H](O)[C@@H](N)CN1CC(=O)N(c2ccccc2Cl)CC1(C)C)C(=O)Nc1ccc(F)cc1.O=C(O)/C=C/C(=O)O`, the IC50 on Renin [1] amounted to 7.2 nM; on Renin [3], 1.4 nM. Also, in series [2], the Ratio IC50 is 1.2. Moreover, the Activity result in the series on Rattus norvegicus is “Toxic”.
Consider `Cc1ccc(F)cc1N1CC(C)(C)N(C[C@H](N)[C@@H](O)C[C@H](C(=O)N[C@H]2C3CC4CC2C[C@](O)(C4)C3)C(C)C)CC1=O.O=C(O)/C=C/C(=O)O`, for which the IC50 against Renin [1] was 10 nM; on Renin [3], 1.7 nM. In addition, in series [2], the Ratio IC50 stood at 0.9. Further, in the series on Rattus norvegicus, the Activity result is “Non-toxic”.
The matching figures for `COC(=O)C(C)(C)CNC(=O)[C@@H](C[C@H](O)[C@@H](N)CN1CC(=O)N(c2ccccc2Cl)CC1(C)C)C(C)C.O=C(O)/C=C/C(=O)O`: 23 nM, 1.8 nM, 1.6 and “Toxic”.
For `CC(C)[C@H](C[C@H](O)[C@@H](N)CN1CC(=O)N(c2ccccc2Cl)CC1(C)C)C(=O)NCC(C)(C)C(N)=O.O=C(O)/C=C/C(=O)O`, the Ratio IC50 in series [2] turned out to be 1.2. In addition, the Activity result with Rattus norvegicus is listed as “Non-toxic”.
Consider `CC(C)[C@H](C[C@H](O)[C@@H](N)CN1CC(=O)N(c2ccccc2Cl)CC1(C)C)C(=O)NCC(C)(C)O.O=C(O)/C=C/C(=O)O`, for which the IC50 against Renin [1] amounted to 15 nM; at Renin [3], 2.4 nM. Besides, the Ratio IC50 in series [2] was 1.9. Besides, the Activity entry in the series with Rattus norvegicus is given as “Non-toxic”.
As for `CC[C@H](C[C@H](O)[C@@H](N)CN1CC(=O)N(c2ccccc2Cl)CC1(C)C)C(=O)Nc1ccc(F)cc1.O=C(O)/C=C/C(=O)O`, the results for the IC50 at Renin [1] and at Renin [3] were 3.4 nM and 1.6 nM, respectively. In addition, the Ratio IC50 in series [2] was determined as 0.9. In the series on Rattus norvegicus, the Activity result was “Toxic”.
The matching figures for `CC[C@H](C[C@H](O)[C@@H](N)CN1CC(=O)N(c2ccccc2Cl)CC1(C)C)C(=O)Nc1ccc(OC)cc1.O=C(O)/C=C/C(=O)O`: 11 nM, 1.4 nM, 2.1 and “Toxic”.
The corresponding values for `Cc1ccc(F)cc1N1CC(C)(C)N(C[C@H](N)[C@@H](O)C[C@H](C(=O)Nc2cccnc2)C(C)C)CC1=O.O=C(O)/C=C/C(=O)O` are 33 nM, 2.4 nM, 3.3 and “Toxic”.
As to `CCCCNC(=O)[C@@H](C[C@H](O)[C@@H](N)CN1CC(=O)N(c2ccccc2Cl)CC1(C)C)C(C)C.O=C(O)/C=C/C(=O)O`, in series [2], the Ratio IC50 stood at 0.8. Also, the Activity entry in the series on Rattus norvegicus was “Toxic”.
`Cc1ccc(F)cc1N1CC(C)(C)N(C[C@H](N)[C@@H](O)C[C@H](C(=O)NCC(C)(C)C(=O)O)C(C)C)CC1=O`: the results for the IC50 at Renin [1] and at Renin [3] were 39 nM and 16 nM, respectively. The Ratio IC50 in series [2] is 16.
With `C[C@H](C[C@H](O)[C@@H](N)CN1CC(=O)N(c2ccccc2Cl)CC1(C)C)C(=O)NCC(C)(C)C`, the values for the IC50 on Renin [1] and on Renin [3] were 2.1 nM and 1 nM, respectively. The Ratio IC50 in series [2] came out at 0.5.
